Measured values gathered from unrelated publications.
Lines come from different studies, so protocols differ.
Cell line: A549
Observed: cell growth or viability

CCCCn1cnc2ccc(-c3ccc(NC(=O)C4CCCC4)nc3)cc2c1=O — IC50 (CCK-8; 72 h): 4.58 µM
Fc1ccccc1Nc1nc(-c2ccncc2)nc2c1CNCC2 — IC50 (MTT): > 100 µM
CCCCC(=O)Nc1ccc(-c2ccc3ncn(CCF)c(=O)c3c2)cn1 — IC50 (CCK-8; 72 h): > 10 µM
COc1ccccc1CNc1ccc(C(=O)O)cc1 — IC50 (resazurin; 72 h): > 100 µM
O=c1[nH]cc(F)c(=O)[nH]1 — IC50 (MTT; 48 h): 11.8 µM
NNc1nc2ccc(Br)cc2c(=O)n1-c1ccc(F)cc1 — IC50 (MTT; 48 h): 63.9 µM
CC(C)[C@@H]1NC(=O)[C@@H](CCCNC(=N)N)NC(=O)[C@H]([C@@H](C)O)NC(=O)[C@@H](CN)NC(=O)[C@H](Cc2ccccc2)NC(=O)[C@@H](Cc2ccccc2)NC1=O — IC50 (ATP luminescence): 79.8 µM
CNC(=O)c1cc(Oc2ccc(NC(=O)Nc3ccc(Cl)c(C(F)(F)F)c3)cc2)ccn1 — IC50 (MTT; 24 h): 2.92 µM
Cc1cc(NS(=O)(=O)c2ccc(NC(=O)/C(C#N)=C/c3ccc(N4CCCC4)cc3)cc2)no1 — IC50 (MTT; 48 h): 180 µM
Cc1sc2c(c1C)C(c1ccc(Cl)cc1)=N[C@@H](CC(=O)NCCCCNC(=O)COc1cccc3c1C(=O)N(C1CCC(=O)NC1=O)C3=O)c1nnc(C)n1-2 (some centres unmarked) — IC50 (CCK-8; 72 h): > 10 µM
CCCn1cnc2ccc(-c3ccc(N4CCCCCC4=O)nc3)cc2c1=O — IC50 (CCK-8; 72 h): > 10 µM
COc1ccc(NC(=S)N/N=C/c2cccc3cc4ccccc4nc23)cc1 — IC50 (MTT; 48 h): 17.8 µM
O=C(Cn1cc(COc2ncnc3[nH]cnc23)nn1)Nc1ccc(O)cc1 — IC50 (MTT): 26 µM
O=C(C=Cc1ccc(OCCCOc2ccc(C=CC(=O)c3cccs3)cc2)cc1)c1cccs1 — IC50 (MTT; 48 h): 92.4 µM
NS(=O)(=O)c1ccc(-n2nc(-c3nnc(CCl)o3)cc2-c2ccccc2)cc1 — IC50 (fluorescence; 48 h): 22.3 µM
CCCCC(=O)Nc1ccc(-c2ccc3ncn(CCCC)c(=O)c3c2)cn1 — IC50 (CCK-8; 72 h): 0.87 µM
Cc1cccc(C)c1NC(=S)N/N=C/c1ccc(N2CCC(O)CC2)cc1 — IC50 (MTT; 24 h): 1.56 µM
COc1cccc2c1C(=O)c1c(O)c3c(c(O)c1C2=O)C[C@@](O)(C(=O)CO)C[C@@H]3O[C@H]1C[C@H](N)[C@H](O)[C@H](C)O1 — IC50 (MTT): 3.87 mg/L
NS(=O)(=O)c1ccc(-n2nc(C(=O)NN=Cc3ccc(O)cc3)cc2-c2ccccc2)cc1 — IC50 (fluorescence; 48 h): 7.9 µM
CC(C)NC(=O)Nc1nc2cc(-c3ccc4ncn(Cc5ccccc5)c(=O)c4c3)ccc2s1 — IC50 (MTT; 72 h): > 20 µM
CCCC(=O)Nc1ccc(-c2ccc3ncn(Cc4ccc(C)cc4)c(=O)c3c2)cn1 — IC50 (CCK-8; 72 h): > 10 µM
NNc1nc2c(Cl)cc(Cl)cc2c(=O)n1-c1ccccc1 — IC50 (MTT; 48 h): > 200 µM
C[C@@H]1C[C@H]2[C@@H]3CCC4=CC(=O)C=C[C@]4(C)[C@@]3(F)[C@@H](O)C[C@]2(C)[C@@]1(O)C(=O)CO — IC50 (MTT; 48 h): 348 µM
CC(=O)Nc1nc2cc(-c3ccc4ncn(Cc5ccccc5)c(=O)c4c3)ccc2s1 — IC50 (MTT; 72 h): > 20 µM
COc1cccc2c1C(=O)c1c(O)c3c(c(O)c1C2=O)C[C@@](O)(C(=O)CO)C[C@@H]3O[C@H]1C[C@H](N)[C@H](O)[C@H](C)O1 — IC50 (MTT; 24 h): 0.69 mg/L
CN1CCC(NC2CCc3[nH]c4c(C(N)=O)ccc(-c5ccccc5Cl)c4c3C2)CC1 (centres unmarked) — IC50: 0.0301 µM
CC(C)[C@@H]1NC(=O)[C@@H](CCCNC(=N)N)NC(=O)[C@H]([C@@H](C)O)NC(=O)[C@@H](CCCN)NC(=O)[C@H](Cc2ccccc2)NC(=O)[C@@H](Cc2ccccc2)NC1=O — IC50 (ATP luminescence; 72 h): > 100 µM
O=C(O)c1ccc(NCc2ccc(Cl)cc2)cc1 — IC50 (resazurin; 72 h): > 100 µM
O=C(N[C@@H](CSCc1ccc([N+](=O)[O-])cc1)C(=O)NO)c1ccccc1 — IC50 (MTT; 48 h): 48.2 µM
COc1cc(C2C3=C(Nc4nc(SC)[nH]c(=O)c42)c2ccccc2C3=O)ccc1O (centres unmarked) — IC50 (MTT; 72 h): > 1000 µM
O=C(Nc1cccc(C(F)(F)F)c1)Nc1nc2cc(-c3ccc4ncn(CCN5CCOCC5)c(=O)c4c3)ccc2s1 — IC50 (MTT; 72 h): 1.48 µM
Cc1cc(NS(=O)(=O)c2ccc(NC(=O)/C(C#N)=C/c3ccncc3)cc2)no1 — IC50 (MTT; 48 h): 196 µM
COc1ccc(NC(=O)Nc2nc3cc(-c4ccc5ncn(CCN(C)C)c(=O)c5c4)ccc3s2)cc1 — IC50 (MTT; 72 h): 5.46 µM
CC(=NNC(=O)c1cc(-c2ccccc2)n(-c2ccc(S(N)(=O)=O)cc2)n1)c1ccc(Br)cc1 — IC50 (fluorescence; 48 h): 25.9 µM
O=C(NCc1ccccc1)Nc1nc2cc(-c3ccc4ncn(Cc5ccccc5)c(=O)c4c3)ccc2s1 — IC50 (MTT; 72 h): 3.13 µM
COc1cccc(CNc2ccc(C(=O)O)cc2)c1OC — IC50 (resazurin; 72 h): > 100 µM
CCCn1cnc2ccc(-c3ccc(N4CCCCC4=O)nc3)cc2c1=O — IC50 (CCK-8; 72 h): > 10 µM
CN(C)C(=O)Nc1nc2ccc(Br)cc2c(=O)n1-c1ccccc1 — IC50 (MTT; 48 h): 31.1 µM
COc1cc([C@@H]2c3cc4c(cc3[C@@H](O[C@@H]3O[C@@H]5CO[C@@H](C)O[C@H]5[C@H](O)[C@H]3O)[C@H]3COC(=O)[C@H]23)OCO4)cc(OC)c1O — IC50 (MTT; 48 h): 14.3 µM
CCCCn1cnc2ccc(-c3ccc(NC(=O)NCC)nc3)cc2c1=O — IC50 (CCK-8; 72 h): > 10 µM
COC(=O)c1cc(C(C)=NNc2nc(-c3ccc(C)cc3)cs2)ccc1O — IC50 (MTT; 96 h): 9.61 µM
CCCCn1cnc2ccc(-c3ccc(NC(=O)Nc4ccc(Cl)cc4)nc3)cc2c1=O — IC50 (CCK-8; 72 h): > 10 µM
C/C(=N\CCNCCNCC/N=C(\C)c1c(O)c2ccccc2oc1=O)c1c(O)c2ccccc2oc1=O — IC50 (MTT; 48 h): 6.66 µM
CSc1ccc(CNc2ccc(C(=O)O)cc2)cc1 — IC50 (resazurin; 72 h): > 100 µM
O=C(Nc1cccc(F)c1)Nc1nc2cc(-c3ccc4ncn(CCN5CCOCC5)c(=O)c4c3)ccc2s1 — IC50 (MTT; 72 h): > 20 µM
C/C(=N\C(=S)/N=C(\C)c1c(O)c2ccccc2oc1=O)c1c(O)c2ccccc2oc1=O — IC50 (MTT; 48 h): 6.66 µM
COc1cccc(NC(=O)Nc2nc3cc(-c4ccc5ncn(CCN(C)C)c(=O)c5c4)ccc3s2)c1 — IC50 (MTT; 72 h): 0.91 µM
OC1CCN(c2ccc(/C=N/NC(=S)NC3CCCCC3)cc2)CC1 — IC50 (MTT; 24 h): 3.83 µM
CC(=O)c1c(O)c2ccccc2oc1=O — IC50 (MTT; 48 h): 29.2 µM
O=C(Nc1cc(C(F)(F)F)cc(C(F)(F)F)c1)Nc1nc2cc(-c3ccc4ncn(Cc5ccccc5)c(=O)c4c3)ccc2s1 — IC50 (MTT; 72 h): 5.37 µM
